Test results published in ChEMBL document CHEMBL4251648, “Synthesis and bioevaluation and doking study of 1H-pyrrolo[2,3-b]pyridine derivatives bearing aromatic hydrazone moiety as c-Met inhibitors” (Eur J Med Chem, 2018).

What was measured:
A549 = assay: Antiproliferative activity against human A549 cells after 72 hrs by MTT assay; format: functional, cell-based
Outline: (§1)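 Cells grown in MEM with 10% FBS. About 4×10³ cells per well, pre-incubated 24 h at 37°C in 5% CO₂. Compound added at final concentrations, then 72 h. MTT added at 5 µg/mL final for 4 h at 37°C. Tested three times; IC50 taken as the average of […] determinations.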

HepG2 = assay: Antiproliferative activity against human HepG2 cells after 72 hrs by MTT assay; format: functional, cell-based
Outline: as §1, with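 “37°C. Formazan dissolved in DMSO and read at 492 nm against 630 nm reference.” for “37°C.”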

MCF7 = assay: Antiproliferative activity against human MCF7 cells after 72 hrs by MTT assay; format: functional, cell-based; outline: as §1
PC-3 = assay: Antiproliferative activity against human PC3 cells after 72 hrs by MTT assay; format: functional, cell-based; outline: as §1
[1] = biological target: Hepatocyte growth factor receptor (Homo sapiens, UniProt P08581); assay: Inhibition of c-Met (unknown origin) using FAM-labeled peptide substrate after 10 mins by mobility shift assay
[2] = biological target: Vascular endothelial growth factor receptor 2 (Homo sapiens, UniProt P35968); assay: Inhibition of VEGFR2 (unknown origin)
[3] = biological target: Epidermal growth factor receptor (Homo sapiens, UniProt P00533); assay: Inhibition of EGFR (unknown origin)
[4] = biological target: T1, Receptor-type tyrosine-protein kinase FLT3 (Homo sapiens, UniProt P36888); assay: Inhibition of FLT3 (unknown origin)
T1 sequence (P36888 whole entry): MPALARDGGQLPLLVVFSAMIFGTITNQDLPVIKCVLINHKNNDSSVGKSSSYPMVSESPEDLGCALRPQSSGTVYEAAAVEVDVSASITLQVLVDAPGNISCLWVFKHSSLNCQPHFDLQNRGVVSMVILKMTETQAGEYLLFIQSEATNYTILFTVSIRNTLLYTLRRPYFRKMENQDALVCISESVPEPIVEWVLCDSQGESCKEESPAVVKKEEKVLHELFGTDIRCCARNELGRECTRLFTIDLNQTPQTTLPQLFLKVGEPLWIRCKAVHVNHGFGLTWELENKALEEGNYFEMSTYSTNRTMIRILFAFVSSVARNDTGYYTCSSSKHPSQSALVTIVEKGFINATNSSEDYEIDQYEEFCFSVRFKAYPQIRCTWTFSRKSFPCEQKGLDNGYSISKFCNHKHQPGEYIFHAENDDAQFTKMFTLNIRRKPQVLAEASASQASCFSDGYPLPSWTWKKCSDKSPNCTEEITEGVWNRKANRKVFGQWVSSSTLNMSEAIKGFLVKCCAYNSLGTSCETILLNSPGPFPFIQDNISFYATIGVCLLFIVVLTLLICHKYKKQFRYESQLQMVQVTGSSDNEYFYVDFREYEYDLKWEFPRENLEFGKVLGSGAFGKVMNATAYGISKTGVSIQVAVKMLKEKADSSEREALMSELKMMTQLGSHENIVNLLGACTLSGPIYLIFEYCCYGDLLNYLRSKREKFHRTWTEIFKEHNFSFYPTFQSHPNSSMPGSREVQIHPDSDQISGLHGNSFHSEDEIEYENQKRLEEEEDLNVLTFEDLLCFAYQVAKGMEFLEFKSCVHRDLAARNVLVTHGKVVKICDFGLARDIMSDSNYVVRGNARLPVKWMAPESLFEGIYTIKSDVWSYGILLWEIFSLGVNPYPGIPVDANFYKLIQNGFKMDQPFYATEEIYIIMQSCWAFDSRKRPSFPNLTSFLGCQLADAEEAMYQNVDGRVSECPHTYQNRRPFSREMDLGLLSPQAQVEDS

[5] = Homo sapiens, A549, 72 h, read-out: IC50
[6] = Homo sapiens, HepG2, 72 h, read-out: IC50
[7] = Homo sapiens, MCF7, 72 h, read-out: IC50
[8] = Homo sapiens, PC-3, 72 h, read-out: IC50

Hepatocyte growth factor receptor, sequence (P08581 whole entry): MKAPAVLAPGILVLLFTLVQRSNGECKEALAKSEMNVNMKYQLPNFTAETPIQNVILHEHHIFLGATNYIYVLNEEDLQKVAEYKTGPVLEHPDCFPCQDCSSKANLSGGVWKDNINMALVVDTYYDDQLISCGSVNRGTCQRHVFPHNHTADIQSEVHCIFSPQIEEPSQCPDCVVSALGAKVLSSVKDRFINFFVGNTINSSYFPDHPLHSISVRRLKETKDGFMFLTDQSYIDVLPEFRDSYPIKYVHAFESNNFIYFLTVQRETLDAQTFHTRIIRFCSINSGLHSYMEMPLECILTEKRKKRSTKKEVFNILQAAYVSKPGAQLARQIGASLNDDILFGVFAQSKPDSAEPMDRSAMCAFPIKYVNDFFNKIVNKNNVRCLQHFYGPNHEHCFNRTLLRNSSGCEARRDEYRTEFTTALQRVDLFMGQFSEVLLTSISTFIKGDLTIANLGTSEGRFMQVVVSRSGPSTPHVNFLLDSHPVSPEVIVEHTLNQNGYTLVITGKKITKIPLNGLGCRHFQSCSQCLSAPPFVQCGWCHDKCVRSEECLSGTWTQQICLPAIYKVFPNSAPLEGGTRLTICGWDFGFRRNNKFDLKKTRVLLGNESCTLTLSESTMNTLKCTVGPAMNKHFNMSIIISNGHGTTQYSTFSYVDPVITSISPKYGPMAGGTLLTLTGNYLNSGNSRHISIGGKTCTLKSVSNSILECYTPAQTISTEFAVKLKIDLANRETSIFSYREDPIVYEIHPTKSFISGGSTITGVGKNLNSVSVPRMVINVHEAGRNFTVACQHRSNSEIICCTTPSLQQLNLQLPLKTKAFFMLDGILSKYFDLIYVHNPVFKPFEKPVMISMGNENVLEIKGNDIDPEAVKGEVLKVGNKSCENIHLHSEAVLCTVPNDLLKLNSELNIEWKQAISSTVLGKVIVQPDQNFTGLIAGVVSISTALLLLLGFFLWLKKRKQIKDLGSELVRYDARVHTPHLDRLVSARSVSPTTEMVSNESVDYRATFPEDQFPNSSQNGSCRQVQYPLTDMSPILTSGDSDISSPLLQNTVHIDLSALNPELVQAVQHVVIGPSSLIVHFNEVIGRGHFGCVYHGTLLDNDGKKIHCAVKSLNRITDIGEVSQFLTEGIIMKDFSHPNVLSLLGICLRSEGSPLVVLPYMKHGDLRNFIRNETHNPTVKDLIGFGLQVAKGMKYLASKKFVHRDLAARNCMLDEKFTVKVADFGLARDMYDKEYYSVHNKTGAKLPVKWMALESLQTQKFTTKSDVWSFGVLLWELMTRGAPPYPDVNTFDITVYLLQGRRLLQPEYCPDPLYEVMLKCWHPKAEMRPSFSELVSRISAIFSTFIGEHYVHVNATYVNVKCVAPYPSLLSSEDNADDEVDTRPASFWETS
Vascular endothelial growth factor receptor 2, sequence (P35968 whole entry): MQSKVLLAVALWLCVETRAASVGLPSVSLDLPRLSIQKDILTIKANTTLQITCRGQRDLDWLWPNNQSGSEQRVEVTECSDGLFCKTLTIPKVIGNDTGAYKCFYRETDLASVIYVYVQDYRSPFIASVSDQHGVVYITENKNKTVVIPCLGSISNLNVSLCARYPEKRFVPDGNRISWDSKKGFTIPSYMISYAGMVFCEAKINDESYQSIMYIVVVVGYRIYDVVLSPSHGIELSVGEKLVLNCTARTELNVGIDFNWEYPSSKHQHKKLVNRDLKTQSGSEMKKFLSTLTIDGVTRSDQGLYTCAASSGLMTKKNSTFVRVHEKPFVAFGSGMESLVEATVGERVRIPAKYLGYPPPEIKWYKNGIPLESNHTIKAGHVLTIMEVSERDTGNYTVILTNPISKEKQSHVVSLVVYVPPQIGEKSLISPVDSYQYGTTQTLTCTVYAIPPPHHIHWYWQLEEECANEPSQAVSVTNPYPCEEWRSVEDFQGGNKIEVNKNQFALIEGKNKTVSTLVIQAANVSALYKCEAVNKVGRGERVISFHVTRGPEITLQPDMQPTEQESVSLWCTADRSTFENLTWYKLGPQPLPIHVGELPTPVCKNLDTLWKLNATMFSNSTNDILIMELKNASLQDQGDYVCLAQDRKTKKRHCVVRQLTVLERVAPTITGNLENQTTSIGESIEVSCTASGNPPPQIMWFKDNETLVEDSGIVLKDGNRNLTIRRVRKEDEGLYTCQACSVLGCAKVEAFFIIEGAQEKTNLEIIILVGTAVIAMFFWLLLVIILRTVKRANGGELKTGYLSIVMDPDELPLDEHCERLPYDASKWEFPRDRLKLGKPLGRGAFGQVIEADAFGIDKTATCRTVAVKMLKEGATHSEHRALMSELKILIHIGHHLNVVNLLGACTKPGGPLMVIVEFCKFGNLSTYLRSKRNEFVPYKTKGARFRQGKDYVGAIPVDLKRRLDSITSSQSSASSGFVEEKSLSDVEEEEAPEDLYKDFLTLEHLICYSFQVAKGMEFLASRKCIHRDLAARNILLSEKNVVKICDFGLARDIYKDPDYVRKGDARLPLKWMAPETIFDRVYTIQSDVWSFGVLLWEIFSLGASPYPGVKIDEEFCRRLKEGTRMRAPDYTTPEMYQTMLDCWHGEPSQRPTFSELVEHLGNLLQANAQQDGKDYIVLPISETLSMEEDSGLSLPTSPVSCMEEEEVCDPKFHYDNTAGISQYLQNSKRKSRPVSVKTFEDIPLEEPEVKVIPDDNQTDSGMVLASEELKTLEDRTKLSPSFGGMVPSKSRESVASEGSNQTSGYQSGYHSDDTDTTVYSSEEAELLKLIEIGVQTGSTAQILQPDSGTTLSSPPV
Epidermal growth factor receptor, sequence (P00533 whole entry): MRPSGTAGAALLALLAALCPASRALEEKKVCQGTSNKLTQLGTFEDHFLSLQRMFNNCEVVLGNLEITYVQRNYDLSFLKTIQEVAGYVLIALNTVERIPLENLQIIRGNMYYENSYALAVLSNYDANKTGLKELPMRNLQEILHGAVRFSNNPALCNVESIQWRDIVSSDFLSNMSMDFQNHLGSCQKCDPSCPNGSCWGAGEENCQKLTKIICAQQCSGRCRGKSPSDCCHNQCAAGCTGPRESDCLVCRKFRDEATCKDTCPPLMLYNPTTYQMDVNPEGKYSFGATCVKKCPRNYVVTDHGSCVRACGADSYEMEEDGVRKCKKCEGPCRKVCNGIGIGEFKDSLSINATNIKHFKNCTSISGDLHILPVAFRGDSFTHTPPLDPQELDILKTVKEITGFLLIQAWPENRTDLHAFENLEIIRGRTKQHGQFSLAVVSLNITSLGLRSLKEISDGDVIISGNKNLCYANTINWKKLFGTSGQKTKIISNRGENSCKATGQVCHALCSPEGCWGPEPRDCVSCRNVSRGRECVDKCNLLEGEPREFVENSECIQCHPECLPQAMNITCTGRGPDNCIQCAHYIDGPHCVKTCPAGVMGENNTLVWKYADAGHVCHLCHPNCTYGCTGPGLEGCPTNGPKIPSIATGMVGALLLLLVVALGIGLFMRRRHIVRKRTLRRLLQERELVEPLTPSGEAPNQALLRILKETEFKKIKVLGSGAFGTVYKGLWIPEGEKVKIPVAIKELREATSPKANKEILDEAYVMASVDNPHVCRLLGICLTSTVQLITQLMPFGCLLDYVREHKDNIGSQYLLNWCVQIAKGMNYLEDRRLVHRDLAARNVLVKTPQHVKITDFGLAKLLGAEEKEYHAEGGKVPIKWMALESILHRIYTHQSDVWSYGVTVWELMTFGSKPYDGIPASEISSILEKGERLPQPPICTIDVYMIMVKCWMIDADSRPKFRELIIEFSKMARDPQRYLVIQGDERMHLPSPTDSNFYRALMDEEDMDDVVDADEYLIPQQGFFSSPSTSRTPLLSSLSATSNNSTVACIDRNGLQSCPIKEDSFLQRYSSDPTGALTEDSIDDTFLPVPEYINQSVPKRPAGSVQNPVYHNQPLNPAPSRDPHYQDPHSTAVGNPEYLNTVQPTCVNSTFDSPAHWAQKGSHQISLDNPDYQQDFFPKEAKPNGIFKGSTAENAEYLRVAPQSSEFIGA

Compound	IC50 (A549; [5]) [µM]	IC50 (HepG2; [6]) [µM]	IC50 (MCF7; [7]) [µM]	IC50 (PC-3; [8]) [µM]	further results
CCN(CC)CCCn1cccc1/C=N/NC(=O)Nc1ccc(Oc2ccnc3[nH]ccc23)c(F)c1	1.21	2.14	3.39	2.95	
O=C(N/N=C/c1ccc(F)cc1)Nc1ccc(Oc2ccnc3[nH]ccc23)c(F)c1	0.68	3.88	0.8	2.33	
CN(C)CCn1cccc1/C=N/NC(=O)Nc1ccc(Oc2ccnc3[nH]ccc23)c(F)c1		8.98		1.6	IC50 (A549; a549): Not Active
CC(C)(C)c1cc(/C=N/NC(=O)Nc2ccc(Oc3ccnc4[nH]ccc34)c(F)c2)cc(C(C)(C)C)c1O	13.6	7.22	0.84	10.4	
O=C(N/N=C/c1cccn1CCCN1CCOCC1)Nc1ccc(Oc2ccnc3[nH]ccc23)cc1	2.24	1.69		14.7	IC50 (MCF7; mcf7): Not Active
CCN(CC)CCn1cccc1/C=N/NC(=O)Nc1ccc(Oc2ccnc3[nH]ccc23)cc1	3.57	5.88		1.37	
O=C(N/N=C/c1cccn1CCN1CCOCC1)Nc1ccc(Oc2ccnc3[nH]ccc23)cc1	3.88	9.94		1.65	
O=C(N/N=C/c1cccc(Cl)c1Cl)Nc1ccc(Oc2ccnc3[nH]ccc23)c(F)c1					IC50 (A549; a549): Not Active; IC50 (HepG2; hepg2): Not Active; IC50 (MCF7; mcf7): Not Active; IC50 (PC-3; pc-3): Not Active
O=C(N/N=C/c1ccc(Br)cc1)Nc1ccc(Oc2ccnc3[nH]ccc23)cc1	0.64	1			IC50 (MCF7; mcf7): Not Active; IC50 (PC-3; pc-3): Not Active
O=C(N/N=C/c1ccc(O)cc1)Nc1ccc(Oc2ccnc3[nH]ccc23)cc1	1.91	32.2	5.8	4.92	
O=C(N/N=C/c1cccc(Cl)c1Cl)Nc1ccc(Oc2ccnc3[nH]ccc23)cc1					IC50 (A549; a549): Not Active; IC50 (HepG2; hepg2): Not Active; IC50 (MCF7; mcf7): Not Active; IC50 (PC-3; pc-3): Not Active
O=C(N/N=C/c1ccc(Cl)c(Cl)c1)Nc1ccc(Oc2ccnc3[nH]ccc23)c(F)c1	2.65	3.7	0.998	14.1	
O=C(N/N=C/c1cccc([N+](=O)[O-])c1)Nc1ccc(Oc2ccnc3[nH]ccc23)c(F)c1	3.64	5.18		5.14	IC50 (MCF7; mcf7): Not Active
O=C(N/N=C/c1cccn1CCCN1CCCC1)Nc1ccc(Oc2ccnc3[nH]ccc23)cc1	1.3	1.42	4.53	4.29	IC50 [1]: 0.907 µM; IC50 [2]: 14.4 µM; IC50 [3]: 45 µM; IC50 [4]: 3.8 µM
O=C(N/N=C/c1ccccc1)Nc1ccc(Oc2ccnc3[nH]ccc23)cc1	17.2	0.75	1.51	10.2	
COc1ccc(/C=N/NC(=O)Nc2ccc(Oc3ccnc4[nH]ccc34)c(F)c2)c(OC)c1OC	1.45	2.99	0.134	8.97	
O=C(N/N=C/c1cccc(Br)c1)Nc1ccc(Oc2ccnc3[nH]ccc23)c(F)c1	2.22	0.66	0.049	4.02	
COc1ccc(/C=N/NC(=O)Nc2ccc(Oc3ccnc4[nH]ccc34)c(F)c2)cc1	3.98	1.77	5.75	6.73	
O=C(N/N=C/c1ccc(F)cc1)Nc1ccc(Oc2ccnc3[nH]ccc23)cc1	1.43	3.43	3.72	7.49	
COc1ccc(/C=N/NC(=O)Nc2ccc(Oc3ccnc4[nH]ccc34)cc2)cc1	4.3	9.74			IC50 (MCF7; mcf7): Not Active; IC50 (PC-3; pc-3): Not Active

Compound	IC50 (A549; [5]) [µM]	IC50 (HepG2; [6]) [µM]	IC50 (MCF7; [7]) [µM]	IC50 (PC-3; [8]) [µM]	further results
COc1cc(/C=N/NC(=O)Nc2ccc(Oc3ccnc4[nH]ccc34)c(F)c2)cc(OC)c1OC	34.1		21.9		IC50 (HepG2; hepg2): Not Active; IC50 (PC-3; pc-3): Not Active
N#Cc1ccc(/C=N/NC(=O)Nc2ccc(Oc3ccnc4[nH]ccc34)c(F)c2)cc1	1.36	0.85		9.03	IC50 (MCF7; mcf7): Not Active
COc1ccc(/C=N/NC(=O)Nc2ccc(Oc3ccnc4[nH]ccc34)cc2)c(OC)c1OC	3.34	2.96		27.6	IC50 (MCF7; mcf7): Not Active
CN(C)CCn1cccc1/C=N/NC(=O)Nc1ccc(Oc2ccnc3[nH]ccc23)cc1				3.93	IC50 (A549; a549): Not Active; IC50 (HepG2; hepg2): Not Active
O=C(N/N=C/c1ccccc1)Nc1ccc(Oc2ccnc3[nH]ccc23)c(F)c1	2.5	0.64	2.38	7.94	
O=C(N/N=C/c1ccc([N+](=O)[O-])cc1)Nc1ccc(Oc2ccnc3[nH]ccc23)cc1	2.1	4.62	15.6	28.1	
O=C(N/N=C/c1ccc([N+](=O)[O-])cc1)Nc1ccc(Oc2ccnc3[nH]ccc23)c(F)c1	0.02	3.03	4	0.15	
O=C(N/N=C/c1ccc(F)cc1Cl)Nc1ccc(Oc2ccnc3[nH]ccc23)c(F)c1	0.01	1.11	7.61	0.003	
O=C(N/N=C/c1ccc(O)cc1O)Nc1ccc(Oc2ccnc3[nH]ccc23)c(F)c1	5.84	4.55	48	13	
O=C(N/N=C/c1cccn1CCCN1CCCCC1)Nc1ccc(Oc2ccnc3[nH]ccc23)c(F)c1	2.85	2.84	4.84	2.84	
O=C(N/N=C/c1ccc(O)cc1Br)Nc1ccc(Oc2ccnc3[nH]ccc23)cc1	5.08				IC50 (MCF7; mcf7): Not Active; IC50 (PC-3; pc-3): Not Active
O=C(N/N=C/c1ccc(O)c(Br)c1)Nc1ccc(Oc2ccnc3[nH]ccc23)c(F)c1	9.25	1.36	8.23	28.6	
O=C(N/N=C/c1cc(Br)c(O)c(Br)c1)Nc1ccc(Oc2ccnc3[nH]ccc23)c(F)c1	16.2	6.52			IC50 (MCF7; mcf7): Not Active; IC50 (PC-3; pc-3): Not Active
CN(C)CCCn1cccc1/C=N/NC(=O)Nc1ccc(Oc2ccnc3[nH]ccc23)cc1	2.66	4.19	9.14	5.15	
O=C(N/N=C/c1cccn1CCN1CCOCC1)Nc1ccc(Oc2ccnc3[nH]ccc23)c(F)c1	3.41	11.9		2.45	
O=C(N/N=C/c1cccn1CCCN1CCCC1)Nc1ccc(Oc2ccnc3[nH]ccc23)c(F)c1	2.01	3.5	4.58	3.58	
CN1CCN(CCCn2cccc2/C=N/NC(=O)Nc2ccc(Oc3ccnc4[nH]ccc34)cc2)CC1	1.64	2.76	4.28	3.74	
O=C(N/N=C/c1cccn1CCCN1CCCCC1)Nc1ccc(Oc2ccnc3[nH]ccc23)cc1	1.56	3.69	4.69	3.58	
CN1CCN(CCCn2cccc2/C=N/NC(=O)Nc2ccc(Oc3ccnc4[nH]ccc34)c(F)c2)CC1	2.2	2.74	3.74	2.19	
O=C(N/N=C/c1ccc(O)cc1)Nc1ccc(Oc2ccnc3[nH]ccc23)c(F)c1	3.76	1.95		2.78	IC50 (MCF7; mcf7): Not Active
